In data set [1] the test system is Vibrio harveyi. Put plainly: Mutagenicity in Vibrio harveyi BB7X assessed as number of colonies after 48 hrs (reference value: 15 to 16 no_unit). It counts as ADME, organism-based. Conditions: in vivo. A digest of the protocol: (§1)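 Vibrio harveyi mutagenicity test: test compound was added to exponentially growing cultures (A600 = 0.1, 30 °C) and grown to OD600 0.3–0.4. Then 5 × 10^6 cells were plated on BOSS agar with neomycin (final 100 µg/mL) and incubated 48 h at 30 °C. Neomycin-resistant colonies were counted. Triplicate; controls were water, DMSO and NQNO 40 ng/mL.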

Data set [2] concerns Rattus norvegicus. The experiment in a line: Neurotoxicity in rat at 30 mg/kg, po after 2 hrs by rotarod test. It counts as toxicity, organism-based. The conditions noted are these: in vivo.
Data set [3] relates to Rattus norvegicus. Put plainly: Neurotoxicity in rat at 30 mg/kg, ip after 4 hrs by rotarod test. It counts as toxicity, organism-based. The conditions noted are these: in vivo. A general note: The rotarod test checks motor coordination on a turning rod.
Data set [4] relates to Rattus norvegicus. Put plainly: Neurotoxicity in rat at 30 mg/kg, ip after […] by rotarod test. It counts as toxicity, organism-based. Conditions: in vivo.
Data set [5] concerns Mus musculus. The experiment in a line: Anticonvulsant activity in ip dosed mouse assessed as protection against maximal electric shock-induced seizures measured after […]. It counts as functional.
For data set [6], the system named is Mus musculus. Put plainly: Neurotoxicity in mouse at 20 mg/kg, ip after […] by rotarod test. It counts as toxicity, organism-based. Conditions: in vivo.
Data set [7] concerns Vibrio harveyi. The experiment in a line: Antimutagenic activity against Vibrio harveyi BB7M assessed as inhibition of NQNO-induced mutagenicity after 48 hrs. It counts as functional. A digest of the protocol:
(§2)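 V. harveyi cultures grown exponentially to A600 0.1 at 30 °C, exposed to test compound for 15 min, then to NQNO, and grown on to A600 0.3–0.4. 5 × 10⁶ cells plated on BOSS agar with neomycin (100, final). Neomycin-resistant colonies counted after 48 h at 30 °C. Result given as % inhibition of NQNO mutagenicity; three independent repeats.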

The subject of data set [8] is Mus musculus. Put plainly: Neurotoxicity in mouse at 40 mg/kg, ip after 1 hr by rotarod test. It counts as toxicity, organism-based. The conditions noted are these: in vivo.
Data set [9] has as its system Mus musculus. The experiment in a line: Neurotoxicity in mouse at 40 mg/kg, ip after […] by rotarod test. It counts as toxicity, organism-based. The conditions noted are these: in vivo.
Data set [10] deals with Mus musculus. The experiment in a line: Neurotoxicity in mouse at 20 mg/kg, ip after 4 hrs by rotarod test. It counts as toxicity, organism-based. The conditions noted are these: in vivo.
Data set [11] in a line: Neurotoxicity in ip dosed mouse after […] by rotarod test. It counts as toxicity, organism-based. Conditions: in vivo.
A short description of data set [12]: in vitro. The conditions noted are these: mouse, liver microsomes. (In general: Liver microsomes are vesicles of endoplasmic reticulum, rich in cytochrome P450 enzymes.)
Data set [13] has as its system Vibrio harveyi. Put plainly: Mutagenicity in Vibrio harveyi BB7XM assessed as number of colonies after 48 hrs (reference value: 14 no_unit). It counts as ADME, organism-based. The conditions noted are these: in vivo. A digest of the protocol:
as §1

Data set [14] deals with Mus musculus. The experiment in a line: Neurotoxicity in mouse at 100 mg/kg, ip after 0.5 hrs by rotarod test. The conditions noted are these: in vivo. It counts as toxicity, organism-based. Summed up: (§3)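 Mice were dosed ip with compound suspended in 0.5% methylcellulose. Rotarod: a 1 in. knurled rod turning at 6 rpm. Neurotoxicity was scored as failure to stay on the rod for at least 1 min in each of three trials. Results are given as the number of animals affected out of the number tested.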

Data set [15] deals with Mus musculus. Put plainly: Neurotoxicity in mouse at 300 mg/kg, ip after 0.5 hrs by rotarod test. It counts as toxicity, organism-based. The conditions noted are these: in vivo. Summed up:
as §3

In data set [16] the test system is Mus musculus. The experiment in a line: Neurotoxicity in mouse at 40 mg/kg, ip after 2 hrs by rotarod test. It counts as toxicity, organism-based. Conditions: in vivo.
Data set [17] concerns Rattus norvegicus. Put plainly: Neurotoxicity in rat at 30 mg/kg, po after […] by rotarod test. It counts as toxicity, organism-based. Conditions: in vivo.
The test system of data set [18] is Vibrio harveyi. Put plainly: Mutagenicity in Vibrio harveyi BB7 assessed as number of colonies after 48 hrs (reference value: 13 to 14 no_unit). It counts as ADME, organism-based. Conditions: in vivo. Summed up:
as §1

The subject of data set [19] is Vibrio harveyi. The experiment in a line: Antimutagenic activity against Vibrio harveyi BB7 assessed as inhibition of NQNO-induced mutagenicity after 48 hrs. It counts as functional. A digest of the protocol:
as §2

In data set [20] the test system is Rattus norvegicus. The experiment in a line: Neurotoxicity in rat at 30 mg/kg, po after 1 hr by rotarod test. The conditions noted are these: in vivo. It counts as toxicity, organism-based.
Data set [21] is described as follows: Retention time of the compound in mouse liver microsomes at 20 uM preincubated for 15 mins followed by addition of NADPH-regenerating system measured after 5 to 90 mins by […] analysis. It counts as ADME. Summed up: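 Mouse liver microsomes (0.4 mg/mL) with test compound (20 µM) in 100 mM potassium phosphate, pH 7.4, were preincubated 15 min at 37 °C. An NADPH-regenerating system was then added and incubation ran 5–90 min at 37 °C. Levallorphan (20 µM) served as internal standard, and reactions were quenched with perchloric acid. The supernatant was analysed by UPLC/MS. Duplicate incubations.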

In data set [22] the test system is Mus musculus. The experiment in a line: Neurotoxicity in mouse at 40 mg/kg, ip after 4 hrs by rotarod test. It counts as toxicity, organism-based. Conditions: in vivo.
Data set [23] deals with Rattus norvegicus. Put plainly: Neurotoxicity in rat at 30 mg/kg, ip after 0.5 hrs by rotarod test. Conditions: in vivo. It counts as toxicity, organism-based.
Data set [24] concerns Rattus norvegicus. The experiment in a line: Neurotoxicity in rat at 30 mg/kg, po after 4 hrs by rotarod test. It counts as toxicity, organism-based. Conditions: in vivo.
For data set [25], the system named is Rattus norvegicus. The experiment in a line: Neurotoxicity in rat at 30 mg/kg, ip after 2 hrs by rotarod test. It counts as toxicity, organism-based. The conditions noted are these: in vivo.
Data set [26] concerns Mus musculus. Put plainly: Neurotoxicity in mouse at 20 mg/kg, ip after 1 hr by rotarod test. It counts as toxicity, organism-based. Conditions: in vivo.
The test system of data set [27] is Rattus norvegicus. Put plainly: Toxicity in pilocarpine-induced status epilepticus Sprague-Dawley rat assessed as death at 100 mg/kg, ip after […]. The conditions noted are these: in vivo. It counts as organism-based.
The test system of data set [28] is Mus musculus. Put plainly: Anticonvulsant activity in ip dosed mouse assessed as protection against subcutaneous pentylenetetrazol-induced seizures measured after […]. It counts as functional.
Data set [29] relates to Mus musculus. The experiment in a line: Neurotoxicity in mouse at 20 mg/kg, ip after 2 hrs by rotarod test. It counts as toxicity, organism-based. The conditions noted are these: in vivo.
Data set [30] is described as follows: in vitro. The conditions noted are these: mouse, liver microsomes. The source holds these as a separate data set.
Data set [31] has as its system Mus musculus. Put plainly: Neurotoxicity in mouse at 20 mg/kg, ip after 0.5 hrs by rotarod test. The conditions noted are these: in vivo. It counts as toxicity, organism-based.
For data set [32], the system named is Vibrio harveyi. Put plainly: Antimutagenic activity against Vibrio harveyi BB7XM assessed as inhibition of NQNO-induced mutagenicity after 48 hrs. It counts as functional. A digest of the protocol: as §2
For data set [33], the system named is Rattus norvegicus. Put plainly: Neurotoxicity in rat at 30 mg/kg, po after 0.5 hrs by rotarod test. It counts as toxicity, organism-based. The conditions noted are these: in vivo.
The subject of data set [34] is Vibrio harveyi. Put plainly: Mutagenicity in Vibrio harveyi BB7M assessed as number of colonies after 48 hrs (reference value: 13 to 14 no_unit). It counts as ADME, organism-based. The conditions noted are these: in vivo. Summed up: as §1
In data set [35] the test system is Rattus norvegicus. Put plainly: Neurotoxicity in rat at 30 mg/kg, ip after 1 hr by rotarod test. It counts as toxicity, organism-based. Conditions: in vivo.
In data set [36] the test system is Mus musculus. Put plainly: Neurotoxicity in mouse at 30 mg/kg, ip after 4 hrs by rotarod test. Conditions: in vivo. It counts as toxicity, organism-based. Summed up: as §3
Data set [37] is described as follows: Neurotoxicity in ip dosed mouse by rotarod test. It counts as toxicity, organism-based. Conditions: in vivo.
The subject of data set [38] is Mus musculus. Put plainly: Anticonvulsant activity in ip dosed mouse assessed as protection against maximal electric shock-induced seizures. It counts as functional, organism-based. A digest of the protocol: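 Compound suspended in 0.5% methylcellulose and given ip to mice; screening doses 30, 100 and 300 mg/kg, read at 0.25–4 h. Protection was defined as abolition of hindlimb tonic extension.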

SMILES strings stand for the structures.

Regarding `Cc1cccc(C)c1OCCOCCN[C@@H](C)CO`, the Activity with Vibrio harveyi [1] is 22; with Rattus norvegicus [2] it was “Non-toxic”; in the data set on Rattus norvegicus [3] it was “Non-toxic”; in the data set with Rattus norvegicus [4], “Non-toxic”; in the data set with Mus musculus [6], “Non-toxic”; with Mus musculus [8] it was “Non-toxic”. The Activity result in the data set on Mus musculus [9] is listed as “Toxic”; with Mus musculus [10], “Non-toxic”; with Vibrio harveyi [13] it was 18; with Mus musculus [14], “Toxic”; in the data set with Mus musculus [15], “Toxic”; in the data set with Mus musculus [16], “Non-toxic”. The Activity result in the data set with Rattus norvegicus [17] is listed as “Non-toxic”; with Vibrio harveyi [18] it was 15; in the data set with Rattus norvegicus [20], “Non-toxic”; in the data set with Mus musculus [22], “Non-toxic”; in the data set on Rattus norvegicus [23], “Non-toxic”; in the data set on Rattus norvegicus [24], “Non-toxic”. Further, the Activity entry in the data set with Rattus norvegicus [25], in the data set on Mus musculus [26], with Rattus norvegicus [27], in the data set on Mus musculus [29], in the data set on Mus musculus [31] and with Rattus norvegicus [33] was “Non-toxic” in each case. Also, the values for the Activity with Vibrio harveyi [34], with Rattus norvegicus [35] and with Mus musculus [36] were 26, “Non-toxic” and “Non-toxic”, respectively. The ED50 was 11.3 mg/kg with Mus musculus [5] and above 43 mg/kg in the data set on Mus musculus [28]. The “inhibition (INH)” value was determined as 69% in the data set on Vibrio harveyi [7], 70% in the data set with Vibrio harveyi [19] and 5% with Vibrio harveyi [32]. The compound further displayed a TD50 at […] in data set [11] of 39.2 mg/kg. In the data set “in vitro [12]”, the microsomal CLint at 20 µM is 47 µL/min/mg. Also, the Retention_time in data set [21] was 3.8 min. In addition, in the data set “in vitro [30]”, the half-life at 20 µM came out at 37 min.

As for `Cc1cccc(C)c1OCCN[C@H](C)CO`, the ED50 in the data set on Mus musculus [5] is 5.34 mg/kg; in the data set with Mus musculus [28] it was above 50 mg/kg. The TD50 at […] in [11] was determined as 29.5 mg/kg. The TD50 in data set [37] came out at 29.5 mg/kg. In the data set with Mus musculus [38], the EC50 was determined as 5.34 mg/kg.

As a reminder, the ED50 is the dose at which the effect has come halfway, by size or by number of responders. In general, TD50 refers to the 50% point of the dose-response relation for the toxic effect studied. By microsomal CLint is commonly meant the rate of metabolic loss divided by the concentration. What is called half-life is how long it takes for the measured level to halve. Higher therefore signals slow loss.

For the origin of these results see ChEMBL document CHEMBL3774372, “Design, physico-chemical properties and biological evaluation of some new N-[(phenoxy)alkyl]- and N-{2-[2-(phenoxy)ethoxy]ethyl}aminoalkanols as anticonvulsant agents” (Bioorg Med Chem, 2016).
